Laboratory results from ChEMBL document CHEMBL1143934, “Design and synthesis of biologically active analogues of vitamin K2: evaluation of their biological activities with cultured human cell lines” (Bioorg Med Chem, 2008).

Tests used:
MG-63 = experiment: Induction of apoptosis against human MG63 cells after 72 hrs; assay type: functional, cell-based
How it was run: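 MG-63 osteosarcoma cells, double thymidine block (2.5 mM, 12 h each) for S-phase synchronization. Treated 3 days at 10^-5 and 10^-6 M in DMEM. Permeabilized with 0.2% Triton X plus RNase, 37 °C for 1 h. Stained with propidium iodide 50 µg/mL, 4 °C for 20 min. DNA content by flow cytometry, 488 nm. Mean ± SD of three independent experiments.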

[1] = system: Vitamin K-dependent gamma-carboxylase (Mus musculus); experiment: Ratio of Vmax to Km assessed as 14CO2 incorporation for 30 mins
[2] = substrate: CC(C)=CCC/C(C)=C/CC/C(C)=C/CC/C(C)=C/CC1=C(C)C(=O)c2ccccc2C1=O; experiment: (§1) Activity for gamma-glutamylcarboxylase assessed as 14CO2 incorporation
How it was run: (§2)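 Mouse liver microsomal γ-glutamylcarboxylase. Reduced (hydroquinone) vitamin K as cofactor, 8 concentrations. Fixed enzyme level with 3.6 mM FLEEL substrate. Buffer: 16 µM ProFIX19 propeptide, 1.4 mM NaH14CO3, 25 mM MOPS pH 7.0, 500 mM NaCl, 0.16% phosphatidylcholine, 0.16% CHAPS, 8 mM DTT, 0.8 M ammonium sulfate. 14CO2 incorporated into peptide over 30 min counted by scintillation. Km and Vmax from initial rates by double-reciprocal plot.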

[3] = substrate: CC1=C(C/C=C(\C)CC/C=C(\C)CC/C=C(\C)CC/C=C(\C)CO)C(=O)c2ccccc2C1=O; experiment: as §1; how it was run: as §2
[4] = substrate: CC(C)=CCC/C(C)=C/CC/C(C)=C/CC/C(C)=C/CC1=C(C)C(=O)c2ccccc2C1=O; experiment: (§3) Activity for gamma-glutamylcarboxylase assessed as 14CO2 incorporation for 30 mins; how it was run: as §2
[5] = substrate: CC1=C(C/C=C(\C)CC/C=C(\C)CC/C=C(\C)CC/C=C(\C)CO)C(=O)c2ccccc2C1=O; experiment: as §3; how it was run: as §2

Molecule	Activity (MG-63)	also measured
CC(C)=CCC/C(C)=C/CC1=C(C)C(=O)c2ccccc2C1=O	Dose-dependent effect	–
CC(C)=CCC/C(C)=C/CC/C(C)=C/CC1=C(C)C(=O)c2ccccc2C1=O	Dose-dependent effect	–
CC1=C(C/C=C(\C)CC/C=C(\C)CC/C=C(\C)C=O)C(=O)c2ccccc2C1=O	Dose-dependent effect	–
CC1=C(C/C=C(\C)CC/C=C(\C)C=O)C(=O)c2ccccc2C1=O	Dose-dependent effect	–
CC1=C(C/C=C(\C)CC/C=C(\C)CC/C=C(\C)CC/C=C(\C)CO)C(=O)c2ccccc2C1=O	Dose-dependent effect	Vmax/Km [1]: 50 pmol/microM
CC1=C(C/C=C(\C)CC/C=C(\C)CC/C=C(\C)CO)C(=O)c2ccccc2C1=O	Dose-dependent effect	–
CC1=C(C/C=C(\C)CC/C=C(\C)CC/C=C(\C)CC/C=C(\C)C=O)C(=O)c2ccccc2C1=O	Dose-dependent effect	–
CC(C)=CCC/C(C)=C/CC/C(C)=C/CC/C(C)=C/CC1=C(C)C(=O)c2ccccc2C1=O	Dose-dependent effect	–
CC1=C(C/C=C(\C)CC/C=C(\C)CO)C(=O)c2ccccc2C1=O	Dose-dependent effect	–
Vitamin K-dependent gamma-carboxylase (Homo sapiens), P38435 (protein) MAVSAGSARTSPSSDKVQKDKAELISGPRQDSRIGKLLGFEWTDLSSWRRLVTLLNRPTDPASLAVFRFLFGFLMVLDIPQERGLSSLDRKYLDGLDVCRFPLLDALRPLPLDWMYLVYTIMFLGALGMMLGLCYRISCVLFLLPYWYVFLLDKTSWNNHSYLYGLLAFQLTFMDANHYWSVDGLLNAHRRNAHVPLWNYAVLRGQIFIVYFIAGVKKLDADWVEGYSMEYLSRHWLFSPFKLLLSEELTSLLVVHWGGLLLDLSAGFLLFFDVSRSIGLFFVSYFHCMNSQLFSIGMFSYVMLASSPLFCSPEWPRKLVSYCPRRLQQLLPLKAAPQPSVSCVYKRSRGKSGQKPGLRHQLGAAFTLLYLLEQLFLPYSHFLTQGYNNWTNGLYGYSWDMMVHSRSHQHVKITYRDGRTGELGYLNPGVFTQSRRWKDHADMLKQYATCLSRLLPKYNVTEPQIYFDIWVSINDRFQQRIFDPRVDIVQAAWSPFQRTSWVQPLLMDLSPWRAKLQEIKSSLDNHTEVVFIADFPGLHLENFVSEDLGNTSIQLLQGEVTVELVAEQKNQTLREGEKMQLPAGEYHKVYTTSPSPSCYMYVYVNTTELALEQDLAYLQELKEKVENGSETGPLPPELQPLLEGEVKGGPEPTPLVQTFLRRQQRLQEIERRRNTPFHERFFRFLLRKLYVFRRSFLMTCISLRNLILGRPSLEQLAQEVTYANLRPFEAVGELNPSNTDSSHSNPPESNPDPVHSEF	–	Km [2]: 13.3 µM; Km [3]: 2 µM; Vmax [4]: 126 pmol; Vmax [5]: 99.9 pmol
